Measured values as given in ChEMBL document CHEMBL4610085, “Boholamide A, an APD-Class, Hypoxia-Selective Cyclodepsipeptide” (J Nat Prod, 2020).
Active and inactive are the calls of the source. No cut-off for these calls is given here.

Legend:
[1] = Induction of calcium influx in STOCK Tg(CalcaEGFP)FG104Gsat/Mmucd) mouse DRG neurons harboring CGRP-GFP assessed as increase in cytoplasmic Ca2+ at 500 nM after 7 secs by Alexa-Flour 647 Isolectin B4 staining based assay relative to control; type: functional, DRG neuron
In short: (§1)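 Lumbar DRG L1–L6 from CGRP-GFP mice, dissociated with 0.25% trypsin for 20 min and triturated. Cultured ~16–24 h at 37 °C, 5% CO2, in MEM/10% FBS/HEPES/glucose, pH 7.4, then loaded with 4 μM Fura2-AM for 1 h. Ratio 340/380 nm excitation, 510 nm emission, recorded at room temperature during ~1 h pharmacology sequence. IB4 stain afterwards; cells classed by AITC, menthol, capsaicin, kM-RIIIJ, IB4 and CGRP-GFP.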

DRG neuron [2] = assay: Induction of calcium influx in STOCK Tg(CalcaEGFP)FG104Gsat/Mmucd) mouse DRG neurons harboring CGRP-GFP assessed as increase in cytoplasmic Ca2+ pulse at 10 nM after 15 secs by […]; type: functional, cell-based
In short: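 DRG neurons from CGRP-GFP mice, Fura2-AM loaded, imaged as 340/380 nm ratio. Compound applied as a 15-second pulse, with concentrations down to ~10 nM tested. Neuron classes assigned by pharmacological markers and IB4/CGRP-GFP.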

[3] = Toxicity in TuAB zebra fish embryo at 10 to 1000 nM dosed at 6 hpf and measured after 1 day postfertilization by bright field microscopic method; type: organism-based, Danio rerio; conditions: zebrafish, in vivo, 24 h, 1 µM
In short: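 TuAB zebrafish embryos exposed to compound or DMSO vehicle from 6 hpf to 1 dpf at 28.5 °C, then assessed by bright-field stereomicroscope imaging.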

[4] = Induction of calcium influx in STOCK Tg(CalcaEGFP)FG104Gsat/Mmucd) mouse DRG neurons harboring CGRP-GFP assessed as increase in cytoplasmic Ca2+ in at 500 nM after 7 secs by Alexa-Flour 647 Isolectin B4 staining based assay relative to control; type: functional, DRG neuron; in short: as §1
Huh-7 = assay: Cytotoxicity against human HuH7 cells assessed as reduction in cell viability after 48 hrs by MTT assay; type: functional, cell-based; conditions: Huh-7, 48 h
In short: (§2)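 Cells seeded at 10,000/well, left 24 h at 37 °C, then exposed to a range of concentrations for 48 h at 37 °C, either in a CO2 incubator (normoxia) or in a hypoxic chamber. MTT (0.5 mg/mL in PBS) was added for 2 h, DMSO was added, and absorbance was read at 570 nm. IC50 was fitted from the curves. Triplicate biological replicates.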

U-87 MG [5] = assay: Selectivity index, ratio of IC50 for cytotoxicity against human U87MG cells under normoxia condition to IC50 for cytotoxicity against human U87MG cells under hypoxia condition incubated for 48 hrs by MTT assay; type: functional, U-87MG ATCC
U-87 MG [6] = assay: Cytotoxicity against human U87MG cells assessed as reduction in cell viability after 48 hrs under hypoxia condition by MTT assay; type: functional, cell-based, U-87MG ATCC
In short: (§3)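 U87MG in DMEM with 10% FBS, 2 mM L-glutamine, penicillin/streptomycin; seeded 10,000 cells/well, 24 h at 37 °C, then exposed to compound at varying concentrations for 48 h at 37 °C either in a CO₂ incubator (normoxia) or a hypoxic chamber. MTT (0.5 mg/mL in PBS) added 2 h, DMSO solubilisation, absorbance 570 nm; IC50 by curve fitting; triplicate biological replicates.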

[7] = Induction of calcium influx in STOCK Tg(CalcaEGFP)FG104Gsat/Mmucd) mouse DRG neurons harboring CGRP-GFP assessed as increase in cytoplasmic Ca2+ at 1 uM after 7 secs by Alexa-Flour 647 Isolectin B4 staining based assay relative to control; type: functional, DRG neuron; in short: as §1
CHO = assay: Cytotoxicity against […] assessed as reduction in cell viability after 48 hrs by MTT assay; type: cell-based; conditions: Cricetulus griseus; in short: as §2
DRG neuron [8] = assay: Induction of cell death in STOCK Tg(CalcaEGFP)FG104Gsat/Mmucd) mouse DRG neurons N15 cells harboring CGRP-GFP at 1 uM 7 secs by Alexa-Flour 647 Isolectin B4 staining based light micrographic method; type: functional; in short: as §1
Cerebral cortex [9] = assay: Induction of cell death in mouse brain cortex assessed as increase in cell lysis at 1 uM after 5 secs by Alexa-Flour 647 Isolectin B4 staining based assay; type: functional, tissue-based
Cerebral cortex [10] = assay: Induction of cell death in mouse brain cortex assessed as increase in cytoplasmic Ca2+ accumulation at 1 uM by Alexa-Flour 647 Isolectin B4 staining based assay; type: functional, tissue-based
A549 = assay: Cytotoxicity against human A549 cells assessed as reduction in cell viability after 48 hrs by MTT assay; type: functional, cell-based; conditions: A549, 48 h; in short: as §2
[11] = Cytotoxicity against human CH157 cells assessed as reduction in cell viability after 48 hrs by MTT assay; type: functional, cell-based
DRG neuron [12] = assay: Irreversible induction of calcium influx in STOCK Tg(CalcaEGFP)FG104Gsat/Mmucd) mouse DRG neurons harboring CGRP-GFP assessed as increase in cytoplasmic Ca2+ pulse at 1 uM after 15 secs by […]; type: functional, cell-based; in short: as §1
U-87 MG [13] = assay: Cytotoxicity against human U87MG cells assessed as reduction in cell viability after 48 hrs under normoxia condition by MTT assay; type: functional, cell-based, U-87MG ATCC; in short: as §3

Structure (SMILES) | Activity [1] [%] | Activity (DRG neuron [2]) | Activity [3] | Activity [4] [%] | IC50 (Huh-7) [µM] | Ratio IC50 (U-87 MG [5]) | IC50 (U-87 MG [6]) [µM] | Activity [7] [%] | IC50 (CHO) [µM] | Activity (DRG neuron [8]) | Activity (Cerebral cortex [9]) | Activity (Cerebral cortex [10]) | IC50 (A549) [µM] | IC50 [11] [µM] | Activity (DRG neuron [12]) | IC50 (U-87 MG [13]) [µM]
C=C1/C=C/C(=O)NCC(=O)N[C@@H](C(C)C)C(=O)O[C@@H]([C@H](C)C[C@@H](C)CCC)[C@H](OC)C(=O)N1 | 8 | Active | Non-Toxic | 61 | 0.19 | 3.6 | 0.12 | 34 | 0.39 | Active | Active | Active | 0.39 | 0.098 | Active | 0.41
Cn1nnc2c(C(N)=O)ncn2c1=O [TEMOZOLOMIDE] | – | – | – | – | – | 0.6 | 1100 | – | – | – | – | – | – | – | – | 640
COc1cccc2c1C(=O)c1c(O)c3c(c(O)c1C2=O)C[C@@](O)(C(=O)CO)C[C@@H]3O[C@H]1C[C@H](N)[C@H](O)[C@H](C)O1 [DOXORUBICIN] | – | – | – | – | – | 0.45 | 0.98 | – | – | – | – | – | – | – | – | 0.45
